For 29 compounds, Survival and IC50 results are on record in ChEMBL document CHEMBL1155764, “Cytotoxicity of Rhamnosylanthraquinones and Rhamnosylanthrones from Rhamnus nepalensis” (J Nat Prod, 2001).

In one series the test system is Mus musculus. The experiment in a line: Toxicity in mouse P388 cells xenografted CDF1 mouse assessed as survival time at 2.5 mg/kg, ip. The series is classed as organism-based. On the set-up: dose 2.5 mg/kg, route intraperitoneal. Conditions: in vivo; call rule not given here. In short, it runs like this:
(§1)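 Two CDF1 mice per dose received P388 leukaemia cells intravenously, then a single intraperitoneal injection of the compound at 10, 5 or 2.5 mg/kg. The read-out was survival time in days after injection, compared with the average survival of the grafted mice.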
Regarding `CC(=O)O[C@@H]1[C@@H](O)[C@H](C)O[C@@H](Oc2cc(O)c3c(c2)Cc2cc(C)cc(O)c2C3=O)[C@@H]1OC(C)=O` [PRINOIDIN], the Survival stood at 7 days.

Another series has as its system KB. In words: Cytotoxicity against human KB cells. The series is classed as functional, cell-based. Conditions: Homo sapiens, KB; read-out: IC50.
In the case of `CC(=O)O[C@@H]1[C@@H](O)[C@H](C)O[C@@H](Oc2cc(O)c3c(c2)[C@H]([C@H]2c4cc(C)cc(O)c4C(=O)c4c(O)cc(O)cc42)c2cc(C)cc(O)c2C3=O)[C@@H]1OC(C)=O`, the IC50 is 1300 nM. The same measure, in the same setting: the result for `CC(=O)O[C@@H]1[C@@H](O)[C@H](C)O[C@@H](Oc2cc(O)c3c(c2)[C@H]([C@@H]2c4cc(C)cc(O)c4C(=O)c4c(O)cc(O[C@@H]5O[C@@H](C)[C@H](O)[C@@H](OC(C)=O)[C@H]5OC(C)=O)cc42)c2cc(C)cc(O)c2C3=O)[C@@H]1OC(C)=O` reads 2500 nM. In the case of `CC(=O)O[C@@H]1[C@@H](O)[C@H](C)O[C@@H](Oc2cc(O)c3c(c2)[C@@H]([C@H]2c4cc(C)cc(O)c4C(=O)c4c(O)cc(O)cc42)c2cc(C)cc(O)c2C3=O)[C@@H]1OC(C)=O`, the IC50 is 800 nM. As for `CC(=O)O[C@@H]1[C@@H](O)[C@H](C)O[C@@H](Oc2cc(O)c3c(c2)[C@H]([C@H]2c4cc(C)cc(O)c4C(=O)c4c(O)cc(O[C@@H]5O[C@@H](C)[C@H](O)[C@@H](OC(C)=O)[C@H]5OC(C)=O)cc42)c2cc(C)cc(O)c2C3=O)[C@@H]1OC(C)=O`, the IC50 was 900 nM. Take `Cc1cc(O)c2c(c1)[C@@H]([C@H]1c3cccc(O)c3C(=O)c3c(O)cc(C)cc31)c1cc(O)cc(O)c1C2=O`: the IC50 came out at 1800 nM. On to `Cc1cc(O)c2c(c1)[C@H]([C@@H]1c3cc(C)cc(O)c3C(=O)c3c(O)cc(O)cc31)c1cccc(O)c1C2=O`, for which the IC50 was 3400 nM.

Turning to `Cc1cc(O)c2c(c1)[C@H]([C@H]1c3cccc(O)c3C(=O)c3c(O)cc(C)cc31)c1cccc(O)c1C2=O`, the IC50 worked out at 200 nM. On to `CC(=O)O[C@@H]1[C@@H](O)[C@H](C)O[C@@H](Oc2cc(O)c3c(c2)C(=O)c2cc(C)cc(O)c2C3=O)[C@@H]1OC(C)=O`, for which the IC50 turned out to be 1900 nM. For the compound `Cc1cc(O)c2c(c1)[C@H]([C@H]1c3cc(C)cc(O)c3C(=O)c3c(O)cc(O)cc31)c1cc(O)cc(O)c1C2=O`, the IC50 came to 2500 nM. As for `CC(=O)O[C@@H]1[C@@H](OC(C)=O)[C@H](Oc2cc(O)c3c(c2)C(C(C)=O)c2cc(C)cc(O)c2C3=O)O[C@@H](C)[C@H]1OC(C)=O` (some centres not stated), the IC50 turned out to be 70 nM. Turning to `CC(=O)O[C@@H]1[C@@H](O)[C@H](C)O[C@@H](Oc2cc(O)c3c(c2)[C@H]([C@H]2c4cc(C)cc(O)c4C(=O)c4c(O)cc(O[C@@H]5O[C@@H](C)[C@H](OC(C)=O)[C@@H](O)[C@H]5OC(C)=O)cc42)c2cc(C)cc(O)c2C3=O)[C@@H]1OC(C)=O`, the IC50 is 800 nM. On the same count and under the same terms, the result for `CC(=O)O[C@@H]1[C@@H](O)[C@H](C)O[C@@H](Oc2cc(O)c3c(c2)[C@H]([C@@H]2c4cc(C)cc(O)c4C(=O)c4c(O)cc(O[C@@H]5O[C@@H](C)[C@H](OC(C)=O)[C@@H](O)[C@H]5OC(C)=O)cc42)c2cc(C)cc(O)c2C3=O)[C@@H]1OC(C)=O` reads 1200 nM; that for `CC(=O)O[C@@H]1[C@@H](O)[C@H](C)O[C@@H](Oc2cc(O)c3c(c2)[C@@H]([C@@H]2c4cc(C)cc(O)c4C(=O)c4c(O)cc(O[C@@H]5O[C@@H](C)[C@H](OC(C)=O)[C@@H](O)[C@H]5OC(C)=O)cc42)c2cc(C)cc(O)c2C3=O)[C@@H]1OC(C)=O`, 1000 nM. Take `CC(=O)O[C@@H]1[C@@H](O)[C@H](C)O[C@@H](Oc2cc(O)c3c(c2)[C@@H]([C@@H]2c4cc(C)cc(O)c4C(=O)c4c(O)cc(O)cc42)c2cc(C)cc(O)c2C3=O)[C@@H]1OC(C)=O`: the IC50 worked out at 3300 nM. In the case of `CC(=O)O[C@@H]1[C@@H](O)[C@H](C)O[C@@H](Oc2cc(O)c3c(c2)[C@H]([C@@H]2c4cc(C)cc(O)c4C(=O)c4c(O)cc(O)cc42)c2cc(C)cc(O)c2C3=O)[C@@H]1OC(C)=O`, the IC50 stood at 4500 nM. Take `Cc1cc(O)c2c(c1)[C@H]([C@@H]1c3cccc(O)c3C(=O)c3c(O)cc(C)cc31)c1cccc(O)c1C2=O`: the IC50 was 1200 nM.

As for `Cc1cc(O)c2c(c1)[C@H]([C@H]1c3cc(C)cc(O)c3C(=O)c3c(O)cc(O)cc31)c1cccc(O)c1C2=O`, the IC50 was determined as 1400 nM.

As for `Cc1cc(O)c2c(c1)[C@@H]([C@H]1c3cc(C)cc(O)c3C(=O)c3c(O)cc(O)cc31)c1cc(O)cc(O)c1C2=O`, the IC50 is 1100 nM. With `Cc1cc(O)c2c(c1)[C@@H]([C@H]1c3cc(C)cc(O)c3C(=O)c3c(O)cc(O)cc31)c1cccc(O)c1C2=O`, the IC50 was found to be 1200 nM. On to `COc1cccc2c1C(=O)c1c(O)c3c(c(O)c1C2=O)C[C@@](O)(C(=O)CO)C[C@@H]3O[C@H]1C[C@H](N)[C@H](O)[C@H](C)O1` [DOXORUBICIN], for which the IC50 is 200 nM. On to `Cc1cc(O)c2c(c1)Cc1cc(O)cc(O)c1C2=O` [EMODIN ANTHRONE], for which the IC50 was 3900 nM. Consider `CC(=O)O[C@@H]1[C@@H](O)[C@H](C)O[C@@H](Oc2cc(O)c3c(c2)Cc2cc(C)cc(O)c2C3=O)[C@@H]1OC(C)=O` [PRINOIDIN], for which the IC50 amounted to 45 nM.

The series is the same for the next values; noted with them: kb.
In the case of `CC(=O)O[C@H]1[C@H](Oc2cc(O)c3c(c2)C(=O)c2cc(C)cc(O)c2C3=O)O[C@@H](C)[C@H](O)[C@H]1O`, the IC50 result is given as “Not Active”. In the case of `CC(=O)O[C@@H]1[C@@H](OC(C)=O)[C@H](C)O[C@@H](Oc2cc(O)c3c(c2)C(=O)c2cc(C)cc(O)c2C3=O)[C@@H]1OC(C)=O`, the IC50 entry is on record as “Not Active”. For the compound `CC(=O)O[C@@H]1[C@@H](O)[C@H](C)O[C@@H](Oc2cc(O)c3c(c2)C(=O)c2cc(C)cc(O)c2C3=O)[C@@H]1O`, the half-maximal inhibitory concentration (IC50) entry was “Not Active”.

As to `Cc1cc(O)c2c(c1)C(=O)c1cccc(O)c1C2=O` [CHRYSOPHANOL], the IC50 entry is “Not Active”.

As to `Cc1cc(O)c2c(c1)C(=O)c1cc(O)cc(O)c1C2=O` [EMODIN], the IC50 entry is “Not Active”. For the compound `CC(=O)Oc1cc(C)cc2c1C(=O)c1c(OC(C)=O)cc(O[C@@H]3O[C@@H](C)[C@H](OC(C)=O)[C@@H](OC(C)=O)[C@H]3OC(C)=O)cc1C2=O` [FRANGULIN A PERACETATE], the IC50 result is reported as “Not Active”.

Regarding `COc1cc(O)c2c(c1)C(=O)c1cc(C)cc(O)c1C2=O` [PHYSCION], the IC50 result was “Not Active”.

For a further series, the system named is Mus musculus. In words: Toxicity in mouse P388 cells xenografted CDF1 mouse assessed as survival time at 5 mg/kg, ip. The class given is organism-based. On the set-up: dose 5 mg/kg, route intraperitoneal. As to conditions: in vivo. The gist of the method: as §1
For `CC(=O)O[C@@H]1[C@@H](O)[C@H](C)O[C@@H](Oc2cc(O)c3c(c2)Cc2cc(C)cc(O)c2C3=O)[C@@H]1OC(C)=O` [PRINOIDIN], the Survival is 4 days.

A further series deals with Mus musculus. The experiment in a line: Toxicity in mouse P388 cells xenografted CDF1 mouse assessed as survival time at 10 mg/kg, ip. The class given is organism-based. The arrangement: dose 10 mg/kg, route intraperitoneal. Conditions: in vivo. The gist of the method: as §1
Regarding `CC(=O)O[C@@H]1[C@@H](O)[C@H](C)O[C@@H](Oc2cc(O)c3c(c2)Cc2cc(C)cc(O)c2C3=O)[C@@H]1OC(C)=O` [PRINOIDIN], the Survival worked out at 2 days.
